Compound activity deposited in PubChem by The Scripps Research Institute Molecular Screening Center.
In the library only some 2.3% were active in any assay of this set; here they are far more common.
TAAR1 antag: antagonists of human TAAR1. Q96RJ0. CHO RD-HGA16 TAAR1, Fluo-8 calcium fluorescence, antagonist. inhibition, % at 3 µM. 360,000 compounds, 1.5% hits;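 active means inhibition above a per-plate cutoff, the mean inhibition of test compounds on that plate plus 3 SD, cut at about 49% in these data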;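 further: 0% = DMSO plus EC80 beta-PEA response and 100% = DMSO alone without agonist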
Target sequence (Q96RJ0 whole entry, looked up): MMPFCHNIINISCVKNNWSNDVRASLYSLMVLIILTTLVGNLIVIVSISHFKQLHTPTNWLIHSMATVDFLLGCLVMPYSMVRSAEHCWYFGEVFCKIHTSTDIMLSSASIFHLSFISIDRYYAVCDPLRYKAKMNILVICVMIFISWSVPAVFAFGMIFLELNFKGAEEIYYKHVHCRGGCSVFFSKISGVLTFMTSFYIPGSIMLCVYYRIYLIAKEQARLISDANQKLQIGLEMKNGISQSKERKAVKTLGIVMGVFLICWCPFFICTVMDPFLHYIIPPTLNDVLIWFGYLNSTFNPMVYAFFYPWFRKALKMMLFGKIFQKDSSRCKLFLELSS
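Assay system: CHO-derived RD-HGA16 cells stably expressing human TAAR1 plus Gα16. Timing: 140 s kinetic read after compound, 140 s after agonist. Technique: kinetic Fluo-8 calcium fluorescence measurement. Measure: % inhibition of agonist calcium response.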
V1aR counter: activates human V1a receptor in oxytocin agonist counter-screen. CHO-V1R cells, Fluo-8 calcium fluorescence, agonist mode; 0% DMSO, 100% 3 nM vasopressin. activation, % at 3 µM. 320,000 compounds, 0.25% hits;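 active means activation above the mean activation of all tested compounds plus 3 SD, per screening run, cut at about 20% in these data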;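 further: signal is peak over basal fluorescence ratio across a 100 second FLIPR read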
OXTR potentiate: human OXTR potentiation. P30559. CHO-OTR cells, Fluo-8 calcium fluorescence, potentiator mode; 0% = oxytocin EC15, 100% = EC100. activation, % at 3 µM. 320,000 compounds, 0.061% hits. AID 2445;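 active means activation above that plate's cutoff, the mean activation of tested compounds plus 3 SD, cut at about 6.6% in these data, passing the limit was not always enough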;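 further: 100% uses oxytocin at 75 nM as the full agonist control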
Target sequence (P30559 whole entry, looked up): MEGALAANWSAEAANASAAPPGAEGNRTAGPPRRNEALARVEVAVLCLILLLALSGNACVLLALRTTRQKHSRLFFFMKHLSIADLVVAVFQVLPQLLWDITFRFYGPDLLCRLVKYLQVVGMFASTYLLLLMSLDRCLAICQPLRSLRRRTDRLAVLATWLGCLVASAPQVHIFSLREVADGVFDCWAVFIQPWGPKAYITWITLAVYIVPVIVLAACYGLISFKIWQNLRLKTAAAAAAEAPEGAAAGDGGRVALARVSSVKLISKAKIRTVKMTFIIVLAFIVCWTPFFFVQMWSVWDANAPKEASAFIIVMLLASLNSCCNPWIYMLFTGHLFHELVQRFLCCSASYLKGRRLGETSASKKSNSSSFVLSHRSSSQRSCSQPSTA
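assay system = CHO-OTR cells, human receptor | schedule = compound 6 min at room temperature before oxytocin, 100 s read | detection = Fluo-8 intracellular calcium fluorescence, ex 470-495, em 515-575 nm | evaluation = normalized max/min fluorescence ratio, % activation | control set = EC15 oxytocin alone as 0%, 75 nM oxytocin (EC100) as 100%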
TAAR1 agonist: agonists of human TAAR1; 360,000 compounds, 0.99% hits; CHO RD-HGA16 TAAR1, Fluo-8 calcium fluorescence; vehicle wells 0%, saturating PEA agonist 100%; activation, % at 3 µM;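 active means activation above the mean activation of all test compounds in the run plus 3 SD, cut at about 38% in these data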
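System: CHO-derived RD-HGA16 cells with stable Gα16 and human TAAR1 / Times: 17-24 h plating, Fluo-8 75 min 37 °C, 30 min RT / Technique: calcium-sensitive Fluo-8 signal, excitation 470-495, emission 515-575 nm / Measure: % activation relative to PEA EC100 response / Benchmarks: DMSO and PEA EC100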
OXTR ag: agonists of human oxytocin receptor; CHO-OTR cells, Fluo-8 calcium fluorescence; normalized: DMSO 0%, oxytocin 100%; activation, % at 3 µM; 320,000 compounds, 0.32% hits;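 active means activation above the mean of all tested compounds plus 3 SD, cutoff set per screening run, cut at about 20% in these data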;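 further: peak over basal fluorescence ratio from a 100 s FLIPR kinetic read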
TAAR1 nonsel count: counter-screen for TAAR1 antagonists: nonselective antagonists. shares compounds with TAAR1 antag. counterscreen cell line, calcium fluorescence, antagonist mode. inhibition, % at 3 µM. 2,400 compounds, 77% hits. AID 651780; in the data active means inhibition above about 22%;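 further: CHO-Ga16 host cells stimulated with ATP at an EC80 level; 0% = agonist EC80 plus vehicle and 100% = vehicle without agonist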
TAAR1 ant conf: confirmation of human TAAR1 antagonists; TAAR1-expressing cells, fluorescence antagonist read-out; AID 651785; shares compounds with TAAR1 antag; 2,400 compounds, 40% hits; inhibition, % at 3 µM; in the data active means inhibition above about 49%;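 further: CHO-Ga16 host cells challenged with agonist PEA near its EC80; 0% = agonist at EC80 plus vehicle and 100% = vehicle with no agonist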
Ga16 nonsel ag: nonselective Ga16 agonist in TAAR1 antagonist counter-screen; shares compounds with TAAR1 antag; Ga16-expressing cells, calcium fluorescence, agonist counterscreen; activation, % at 3 µM; 2,400 compounds, 18% hits; in the data active means activation above about 12%;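 further: 0% = vehicle wells and 100% = saturating stimulus response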
TAAR1 ag counter: activates human TAAR1 in antagonist counter-screen; AID 651955; activation, % at 3 µM; shares compounds with TAAR1 antag; 2,400 compounds, 2% hits; hTAAR1 cell line, fluorescence activation, agonist mode; in the data active means activation above about 37%;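 further: CHO cells stably expressing TAAR1 with calcium dye readout; 0% = DMSO vehicle and 100% = full agonist response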
Numbers without * were called inactive; · = no result given.

SMILES | TAAR1 antag | V1aR counter | OXTR potentiate | TAAR1 agonist | OXTR ag | TAAR1 nonsel count | TAAR1 ant conf | Ga16 nonsel ag | TAAR1 ag counter
NC(=O)c1nsc(C(=O)N(Cc2ccco2)C(C(=O)NCc2ccc(F)cc2)c2ccc(O)cc2)c1N (centres undefined) | 78* | 1 | -16 | 14 | 2 | 37* | 56* | 10 | 12
C=CC[C@@H](CC(=O)N[C@H](CO)Cc1ccccc1)C(=O)N[C@H](COC(=O)[C@H](CC=C)CC(=O)OC(C)(C)C)Cc1c[nH]c2ccccc12 | 34 | · | · | 21 | · | · | · | · | ·
O=C(O)c1ccc(N/N=C/c2ccc(OC(=O)c3cccc(Cl)c3)cc2)cc1 | 84* | 5 | -18 | 20 | 8 | 48* | 60* | 8 | 13
O=[N+]([O-])c1ccccc1/C=N/OCc1ccccc1 | 5 | -1 | 6 | 12 | -1 | · | · | · | ·
O=C(CCC(=O)c1cccs1)NCCc1ccc(F)cc1 | 66* | 0 | -5 | 32 | -1 | 9 | 80* | 1 | 54*
Cc1cc(-c2csc(N)n2)c(C)n1CCC(C)C | -11 | 0 | -5 | 2 | 0 | · | · | · | ·
O=C(NC(c1ccc(-c2ccccc2)cc1)c1cnccn1)C1CCN(CCOc2ccc(F)cc2)CC1 (centres undefined) | 71* | · | · | 34 | · | 39* | 53* | 16* | 25
CCOC(=O)c1[nH]c2ccc(OC)cc2c1NC(=O)CN1CCc2ccccc2C1 | 60* | 1 | -6 | 17 | 2 | 23* | 51* | 11 | 23
Cn1cc([C@]2(O)C(=O)N(c3ccccc3)c3ccccc32)c2ccccc21 | -6 | · | · | 3 | · | · | · | · | ·
COc1ccc(/C=N/NC(=O)c2ccc(COc3cccc4cccnc34)cc2)cc1O | 63* | 0 | -12 | 8 | -2 | 26* | 44 | 10 | 12
CC(=O)Nc1ccc(NC(=O)CSc2nnc(NC(=O)C3CC(=O)N(c4ccc(F)cc4)C3)s2)cc1 (centres undefined) | -5 | -1 | -4 | 0 | 0 | · | · | · | ·
O=[N+]([O-])c1ccc(/C=N/Nc2ccc3ccccc3c2)o1 | 76* | 9 | -18 | 21 | 12 | 52* | 65* | 19* | 7
COC(=O)c1cc2ccccn2c2c(C(=O)OC)c(C(=O)OC)cc1-2 | 62* | -1 | -5 | 21 | -1 | 28* | 49* | 9 | 11
O=C(NCC(c1ccco1)N1CCc2ccccc2C1)C(=O)Nc1ccccc1 (centres undefined) | -4 | -1 | -10 | 26 | -1 | · | · | · | ·
Cc1cccn2c(=O)c3cc(C#N)c(=NC(=O)c4cccs4)n(CCCOC(C)C)c3nc12 | 67* | -1 | -8 | 14 | -2 | 24* | 48 | 9 | 8
COC(=O)[C@]12C[C@H](CC(=O)NCC3CCCCC3)C(=O)N(CCC3=CCCCC3)C1=C[C@H](C(C)(C)C)O[C@@H]2C | -24 | · | · | -1 | · | · | · | · | ·
N#Cc1nc(Nc2cccc(Cl)c2)c2ncn(C3CCCC3)c2n1 | 75* | 1 | -1 | 19 | 2 | 22* | 32 | 2 | 2
C[C@H]1CN(C2CCCCC2)C(=O)[C@@H]1CC(=O)Nc1ccc(Br)cc1 | -18 | · | · | 1 | · | · | · | · | ·
N#CC1(Nc2ccccc2)C(=O)Nc2ccccc21 (centres undefined) | 10 | 2 | -6 | 5 | 2 | · | · | · | ·
O=C(Nc1ccccc1)C1=C[C@@H](c2coc3ccccc3c2=O)C[C@@H](OCc2ccc(CO)cc2)O1 | 51* | 3 | -10 | 8 | 1 | 20 | 25 | 2 | -1
CC(C)C1C(=O)N(Cc2cn(CCC3OCCO3)nn2)CCS(=O)(=O)N1Cc1ccc(-c2ccc(Cl)cc2)cc1 (centres undefined) | 53* | · | · | 11 | · | 30* | 31 | 8 | 4
CCCN(C(=O)COC(=O)Cn1c(=O)oc2ccccc21)c1c(N)n(Cc2ccccc2)c(=O)[nH]c1=O | 7 | -1 | -11 | 5 | 0 | · | · | · | ·
CCOc1ccccc1N1CC(O)=C(c2nc3ccccc3s2)C1=N | 66* | 3 | -12 | 23 | 7 | 26* | 41 | 12* | 10
CS(=O)(=O)N1CCN(c2ccc([N+](=O)[O-])c(SCc3ccco3)c2)CC1 | -6 | 0 | -17 | 6 | 0 | · | · | · | ·
CCN(CC)C(=O)Cn1cc(C(=O)C2CC2)c2ccccc21 | -9 | 0 | -17 | 1 | -1 | · | · | · | ·
SMILES | TAAR1 antag | V1aR counter | OXTR potentiate | TAAR1 agonist | OXTR ag | TAAR1 nonsel count | TAAR1 ant conf | Ga16 nonsel ag | TAAR1 ag counter
Cn1cncc1C#Cc1ccc2cc(C(C)(C)O)oc(=O)c2c1 | -5 | 0 | 0 | 8 | 2 | · | · | · | ·
C[C@H](O)[C@@H]1C(=O)N2CCc3c([nH]c4c(-c5ccccc5)cccc34)[C@@H]2C[C@@H]1N(C)C(=O)Nc1ccccc1 | 54* | · | · | 9 | · | 31* | 26 | 5 | 4
COc1cc(CNC(=O)OC2CC3CC2[C@H]2CCCCN2C3=O)cc(OC)c1 (some centres undefined) | -20 | · | · | 1 | · | · | · | · | ·
O=C1NC[C@@H](CCCCN2C[C@H](Cc3ccccc3)N(CCc3ccc(O)cc3)C(=O)C2=O)N(CC2CCCCC2)C1=O | -11 | · | · | 8 | · | · | · | · | ·
O=C1CCCC/C=C\C[C@H](CC(=O)N(CCO)Cc2ccccc2)C(=O)NC[C@H](c2ccccc2)O1 | -5 | 0 | -7 | 4 | -1 | · | · | · | ·
CN(CC(=O)Nc1cccc(F)c1)C(=O)c1cc(-c2ccccc2)nc2ccccc12 | 72* | 2 | -11 | 5 | 0 | 31* | 49* | 9 | 5
CCN(CC)S(=O)(=O)c1ccc(N2CCOCC2)c(NC(=O)c2cc(-c3ccccn3)nc3ccccc23)c1 | 71* | · | · | 18 | · | 27* | 52* | 8 | 11
COc1ccccc1CCn1cnc(-c2cccc(F)c2)c1CC(C)C | 51* | · | · | 19 | · | 35* | 67* | 16* | 55*
Cc1ccc(-n2c(-c3cnccn3)n[nH]c2=S)c(Br)c1 | 104* | 0 | -11 | -3 | 0 | 8 | -6 | 7 | 8
COc1cc(NC(=S)N2CCN(S(=O)(=O)c3ccc(C)cc3)CC2)cc(OC)c1 | 3 | 0 | -10 | 2 | -1 | · | · | · | ·
COc1ccc2cc(-c3cc(C(=O)O)c4ccccc4n3)ccc2c1 | 2 | 0 | -14 | 6 | 1 | · | · | · | ·
